In data set [1] the test system is Enterococcus faecium. Description: Antibacterial activity against vancomycin-resistant Enterococcus faecium HM-952 infected in C57BL/6 mouse assessed as log reduction in bacterial colony forming unit in feces at 20 mg/kg,po qd measured after 7 days of administration. The note with it: time 7 day. It counts as functional. The procedure, abridged: (§1)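 C57BL/6 mice given ampicillin in drinking water (0.5 g/L) for 7 days, then gavaged orally with 5.39 × 10^8 CFU/mL E. faecium HM-952. Colonization was allowed for 7 days. Randomized groups (n = 7) got 20 mg/kg by oral gavage once daily for 8 days. Vehicle was dimethylacetamide:20% propylene glycol:40% PEG 400:30% PBS. Fecal CFU was counted on days 0, 3, 5 and 7, and ileal and cecal CFU at day 9 after euthanasia. Comparison was against vehicle.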

Data set [2] deals with Enterococcus faecium. As to the kind of experiment: Antibacterial activity against Enterococcus faecium HM-952 assessed as inhibition of bacterial growth incubated for 18 to 20 hrs by broth microdilution assay. It counts as functional. The settings on record: time 18-20 hrs. A general note: Dilution methods test growth across graded concentrations, often in twofold steps.

In data set [3] the test system is Enterococcus faecium. As to the kind of experiment: Antibacterial activity against vancomycin-resistant Enterococcus faecium HM-952 infected in C57BL/6 mouse assessed as reduction in bacterial burden in feces at 20 mg/kg,po qd measured after 5 days of administration. It counts as functional. More on the design: scale not given: the % may be the effect or the level left. The procedure, abridged:
as §1

Data set [4] has as its system Enterococcus faecium. As to the kind of experiment: Antibacterial activity against vancomycin-resistant Enterococcus faecium HM-952 infected in C57BL/6 mouse assessed as reduction in bacterial burden in feces at 20 mg/kg,po qd measured after 7 days of administration. More on the design: scale not given: the % may be the effect or the level left. The settings on record: time 7 day. It counts as functional. The procedure, abridged:
as §1

Data set [5] deals with Enterococcus faecium. As to the kind of experiment: Antibacterial activity against vancomycin-resistant Enterococcus faecium HM-952 infected in C57BL/6 mouse assessed as reduction in bacterial burden in feces at 20 mg/kg,po qd measured after 3 days of administration. It counts as functional. The procedure, abridged: as §1
Data set [6] concerns Enterococcus faecium. As to the kind of experiment: Antibacterial activity against vancomycin-resistant Enterococcus faecium HM-952 infected in C57BL/6 mouse assessed as log reduction in bacterial colony forming unit in feces at 20 mg/kg,po qd measured after 5 days of administration. It counts as functional. The note with it: time 5 day. The procedure, abridged: as §1
For data set [7], the system named is Enterococcus faecium. As to the kind of experiment: Antibacterial activity against vancomycin-resistant Enterococcus faecium HM-952 infected in C57BL/6 mouse assessed as log reduction in bacterial colony forming unit in ileum at 20 mg/kg,po qd measured after 9 days of administration. It counts as functional. The settings on record: time 9 day. In a few lines:
as §1

Data set [8] concerns Enterococcus faecium. Description: Antibacterial activity against vancomycin-resistant Enterococcus faecium HM-952 infected in C57BL/6 mouse assessed as reduction in bacterial burden in ileum at 20 mg/kg,po qd measured after 9 days of administration. It counts as functional. Further details: scale not given: the % may be the effect or the level left. The note with it: time 9 day. In a few lines: as §1

The test system of data set [9] is Enterococcus faecium. As to the kind of experiment: Antibacterial activity against vancomycin-resistant Enterococcus faecium HM-952 infected in C57BL/6 mouse assessed as log reduction in bacterial colony forming unit in cecum at 20 mg/kg,po qd measured after 9 days of administration. It counts as functional. The note with it: time 9 day. The procedure, abridged: as §1

The test system of data set [10] is Enterococcus faecium. As to the kind of experiment: Antibacterial activity against vancomycin-resistant Enterococcus faecium HM-952 infected in C57BL/6 mouse assessed as reduction in bacterial burden in cecum at 20 mg/kg,po qd measured after 9 days of administration. It counts as functional. The settings on record: time 9 day. Further details: scale not given: the % may be the effect or the level left. In a few lines:
as §1

The subject of data set [11] is Enterococcus faecium. As to the kind of experiment: Antibacterial activity against vancomycin-resistant Enterococcus faecium HM-952 infected in C57BL/6 mouse assessed as log reduction in bacterial colony forming unit in feces at 20 mg/kg,po qd measured after 3 days of administration. It counts as functional. The settings on record: time 3 day. The procedure, abridged:
as §1

The nature of data set [12]: Distribution coefficient between 1-Octanol and PBS buffer, logD of the compound at pH 6.5 incubated for 140 mins by HPLC anlaysis. It counts as physicochemical. The note with it: 1-octanol/PBS buffer.
Data set [13] in a line: Distribution coefficient between 1-Octanol and PBS buffer, logD of the compound at pH 7.4 incubated for 140 mins by HPLC anlaysis. It counts as physicochemical. The note with it: 1-octanol/PBS buffer.
A short description of data set [14]: Aqueous solubility of the compound in PBS buffer at pH 7.4 by HPLC analysis. It counts as physicochemical. In a few lines:
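Solubility is measured in phosphate-buffered saline at pH 7.4 and quantified against a calibration curve whose highest point is 200 μM, so the upper reportable value is >200 μM.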

Data set [15] is described as follows: Efflux ratio of apparent permeability across basolateral to apical over apical to basolateral side in human Caco2 cells. It counts as ADME, cell-based. The note with it: Caco-2. In a few lines:
(§2)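 Caco-2 monolayer transport measured in both directions, apical→basolateral and basolateral→apical, and reported as apparent permeability (×10–6 cm/s). Efflux ratio is calculated as Papp B→A divided by Papp A→B.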
For orientation: Caco-2 monolayers are a common model of the intestinal barrier.

Data set [16] in a line: Apparent permeability across basolateral to apical side in human Caco2 cells. It counts as ADME, cell-based. The note with it: Caco-2. The procedure, abridged: as §2
A short description of data set [17]: Permeability across apical to basolateral side in human Caco-2 cells assessed as drug recovery. It counts as ADME, cell-based. The settings on record: read-out: Drug recovery.
Data set [18] is described as follows: Apparent permeability across apical to basolateral side in human Caco2 cells. The settings on record: Caco-2. It counts as ADME, cell-based. The procedure, abridged: as §2

The values that follow come from ChEMBL document CHEMBL5252663, “Evaluation of 1,3,4-Thiadiazole Carbonic Anhydrase Inhibitors for Gut Decolonization of Vancomycin-Resistant Enterococci” (ACS Med Chem Lett, 2023).

In brackets after ≈: the same amount, converted by molar mass. Activity calls are given as the source filed them. A value given as a limit tells only on which side of the number the result lay.

As for `CC(=O)NC[C@H]1CN(c2ccc(N3CCOCC3)c(F)c2)C(=O)O1` [LINEZOLID], the Activity with Enterococcus faecium [1] is 1.07 log10CFU; in the data set with Enterococcus faecium [3] (time 5 day), 86.5%; with Enterococcus faecium [4], 91.5%; in the data set with Enterococcus faecium [6], 0.87 log10CFU. In addition, the MIC in the data set on Enterococcus faecium [2] worked out at 1 µg/mL (≈ 2.96 µM). Besides, in the data set with Enterococcus faecium [5] (time 3.0 day), the outcome was Active.

For `CC(=O)Nc1nnc(S(N)(=O)=O)s1` [ACETAZOLAMIDE], the Activity is 2.59 log10CFU in the data set on Enterococcus faecium [7]; 2.16 log10CFU with Enterococcus faecium [1]; 99.7% in the data set on Enterococcus faecium [8]; 2.59 log10CFU in the data set with Enterococcus faecium [9]; 99.7% with Enterococcus faecium [10]; 99.3% with Enterococcus faecium [4]. Besides, the figures for the Activity in the data set on Enterococcus faecium [11] and in the data set on Enterococcus faecium [5] (time 3 day) were 1 log10CFU and 90%, respectively. Further, the MIC in the data set with Enterococcus faecium [2] is 1 µg/mL (≈ 4.5 µM). In the data set with Enterococcus faecium [3] (time 5.0 day), the result was Active.

`NS(=O)(=O)c1nnc(NC(=O)CN2CCOCC2)s1`: the Activity in the data set on Enterococcus faecium [7] stood at 1.62 log10CFU; in the data set with Enterococcus faecium [1], 2.16 log10CFU; in the data set with Enterococcus faecium [8], 97.6%; in the data set with Enterococcus faecium [9] it was 1.92 log10CFU; in the data set on Enterococcus faecium [3] (time 5 day) it was 92.6%; in the data set on Enterococcus faecium [10], 98.8%. In addition, the Activity is 99.3% with Enterococcus faecium [4], 1 log10CFU in the data set on Enterococcus faecium [11], 90% in the data set on Enterococcus faecium [5] (time 3 day) and 1.13 log10CFU in the data set with Enterococcus faecium [6]. In addition, the logD at 2.333 h in [12] was -0.97; in [13], -1.38. In addition, the minimum inhibitory concentration (MIC) with Enterococcus faecium [2] worked out at 1 µg/mL (≈ 3.25 µM). This compound returned a solubility in data set [14] of 127 µM (≈ 39 µg/mL).

As for `CC(C)(C)CC(=O)Nc1nnc(S(N)(=O)=O)s1`, the Activity in the data set with Enterococcus faecium [7] was found to be 1.98 log10CFU; with Enterococcus faecium [1] it was 2.16 log10CFU; in the data set with Enterococcus faecium [8] it was 98.9%; with Enterococcus faecium [9], 2.36 log10CFU; in the data set with Enterococcus faecium [3] (time 5 day), 92.6%; with Enterococcus faecium [10], 99.6%. For the same compound, the Activity was 99.3% in the data set with Enterococcus faecium [4], 1 log10CFU with Enterococcus faecium [11], 90% in the data set with Enterococcus faecium [5] (time 3 day) and 1.13 log10CFU in the data set on Enterococcus faecium [6]. Besides, in data set [15], the efflux ratio was 2.22. The logD at 2.333 h in [12] worked out at 1.55; in [13], 1.36. In addition, the Papp B→A in data set [16] came out at 8.2 ×10⁻⁶ cm/s. Also, in data set [17], the recovery was 80%. Further, in the data set with Enterococcus faecium [2], the minimum inhibitory concentration (MIC) stood at 0.03 µg/mL (≈ 0.108 µM). For the same compound, the solubility in data set [14] is greater than 200 µM. In addition, the Papp A→B in [18] is 3.7 ×10⁻⁶ cm/s.

On to `NS(=O)(=O)c1nnc(NC(=O)CCC2CCCCC2)s1`, for which the Activity in the data set with Enterococcus faecium [7] was 1.13 log10CFU; in the data set on Enterococcus faecium [1], 2.16 log10CFU; in the data set with Enterococcus faecium [8], 94.1%; in the data set with Enterococcus faecium [9] it was 1.57 log10CFU; in the data set with Enterococcus faecium [3] (time 5 day), 92.6%; in the data set with Enterococcus faecium [10] it was 97.3%. In addition, the Activity is 99.3% with Enterococcus faecium [4], 1 log10CFU in the data set with Enterococcus faecium [11], 90% in the data set on Enterococcus faecium [5] (time 3 day) and 1.13 log10CFU with Enterococcus faecium [6]. In addition, the efflux ratio in data set [15] turned out to be 2.17. Besides, the figures for the log distribution coefficient (logD) at 2.333 h in [12] and in [13] were 2.47 and 2.26, respectively. Besides, the recovery in data set [17] is 35%. In the data set with Enterococcus faecium [2], the minimal inhibitory concentration (MIC) was found to be 0.03 µg/mL (≈ 0.0942 µM). Further, in data set [14], the concentration in solution (solubility) was 33 µM (≈ 10.5 µg/mL).

Usually MIC stands for the smallest concentration in the dilution series that meets the test's criterion for growth inhibition. By logD is commonly meant lipophilicity at a set pH, counting ionised and neutral species. The term solubility denotes the concentration that dissolves in the medium under given conditions. In general, efflux ratio refers to a quotient of directional permeabilities that is used to spot active efflux. By Papp B→A is commonly meant how fast a substance crosses the layer from the basolateral side. What is called Papp A→B is the apparent permeability from the apical to the basolateral side of a cell layer.
